Results on 37 variants are retold here after the RNAGym collection of RNA variant scans (doi:10.1126/science.aae0568).

Fewer inactive variants are shown than the library holds.

B1: tRNA (parent)
chain: GUUCCGUUGGCGUAAUGGUAACGCGUCUCCCUCCUAAGGAGAAGACUGCGGGUUCGAGUCCCGUACGGAACG

Variants of B1 are the subject of the series. The series is described as follows: yeast fitness relative to wild type (ratio to wild type); higher = fitter; tRNA-Arg(CCU), competitive growth, 37 C, YPD. The gist of the method: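 The tRNA-Arg(CCU) gene variants were made by chemical synthesis with a 3% per-site mutation rate at 69 sites and inserted at the native genomic locus of Saccharomyces cerevisiae. After pooling, the strains were competed in YPD at 37°C for 24 hours in six parallel replicates. Gene amplicons from the start population and each end population were read by 100-nucleotide paired-end sequencing, and Darwinian fitness relative to wild type was taken from genotype frequency changes. Genotypes needed ≥ 100 starting reads, and estimates < 0.5 were set to 0.5.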
As for GUUCCGUUGGCGUAAUGGUAACGCGUCUCCCUCCAAAGGAGACGACUGAGGGUUCGAGUCCCGUACGGAACG [U35A A43C C49A], the yeast fitness came out at 0.566. Take GUUCCGUUGGCGUAAUGGUAACGCGUCUCCCUCCAAAGGAGAAGAGUGUGGGUUCGAGUCCCGUACGGAACG [U35A C46G C49U]: the yeast fitness amounted to 0.527. The value for GUUCCGUUGGCGUAAUGGUAACGCGUCUCCCUCCAAAGGAGAAGAAUGGGGAUUCGAGUCCCGUACGGAACG [U35A C46A C49G G52A] was 0.572; that for GUUCCGUUGGCGUAAUGGUAACGCGUCUCCCUCUUAAGGAGAAGACUGCGGCUUUGAAUCCCGUACGGAACG [C34U G52C C55U G58A] was at most 0.5. GUUCCGUUGGCGUAAUGGUAACGCGUCUCCCUCCCAAGGAGUAGACUGCGGGUUCGAGUCCCGUACGGAACG [U35C A42U]: the yeast fitness came to 0.819. The value for GUUCCGUUGGCGUAAUGGUAACGCGUCUCCCUCCCAAGGAGCAGACUGCGGGUUCGAGUCCCGUACGGAACG [U35C A42C] was 0.819. Turning to GUUCCGUUGGCGUAAUGGUAACGCGUCUCCCUCUUAAGGAGAAGACUGCGGGUUCGAGUCCCGUACAGAACG [C34U G67A], the yeast fitness stood at 0.744. Turning to GUUCCGUUGGCGUAAUGGUAACGCGUCUCCCUCCAAAGGAGAAGACUGCGGGUUCGAGUCCCGUAGGGAACG [U35A C66G], the yeast fitness was 0.599. In the case of GUUCCGUUGGCGUAAUGGUAACGCGUCUCCCUCUUAAGGAGAAGACUGCCGGUUCGAGUCCCGUACGGAACG [C34U G50C], the yeast fitness worked out at 0.528. The value for GUUCCGUUGGCGUAAUGGUAACGCGUCUCCCUCCCAAGGAGAAGGCUGCGGGUUCGAGUCCCGUACGGAACG [U35C A45G] was 0.773; that for GUUCCGUUGGCGUAAUGGUAACGCGUCUCCCUCCAAAGGAGAAGACUGCGGGUUCGUGUCUCGUACGGAACG [U35A A57U C61U] was at most 0.5; that for GUUCCGUUGGCGUAAUGGUAACGCGUCUCCCUCCAAAGGAGAAGACUGCGGGUUCGAGUCCCGUACGGUACG [U35A A69U] was 0.806. For GUUCCGUUGGCGUAAUGGUAACGCGUCUCCCUCUUAAGGAGAAGACUGCAGGUUCCAGUCCCGUACGGAACG [C34U G50A G56C], the yeast fitness turned out to be 0.662. For the variant GUUCCGUUGGCGUAAUGGUAACGCGUCUCCCUCCCACGGAGAAGACUGCGGGUUAGAGUGCCCUACGGAACG [U35C A37C C55A C60G G63C], the yeast fitness is at most 0.5. GUUCCGUUGGCGUAAUGGUAACGCGUCUCCCUCUUAAGGAGAAGACUGCGGGUCCGAGUCACGUACGGAACG [C34U U54C C61A]: the yeast fitness was at most 0.5.

Regarding GUUCCGUUGGCGUAAUGGUAACGCGUCUCCCUCCAAAGGAGAAGACUGCGGGUUCGAGUGCGGUACGAAACG [U35A C60G C62G G68A], the yeast fitness was at most 0.5.

As for GUUCCGUUGGCGUAAUGGUAACGCGUCUCCCUCCAAAGGAGAAGACUGCGGGUUCGUGUCCCGUAGGGAACG [U35A A57U C66G], the yeast fitness is at most 0.5. As to GUUCCGUUGGCGUAAUGGUAACGCGUCUCCCUCCAAAGGAGAAAACUGCGGGUUCGAGUCCCGUACGGAACG [U35A G44A], the yeast fitness stood at 0.715. The value for GUUCCGUUGGCGUAAUGGUAACGCGUCUCCCUCCAAAGGAGAGGACUGCGGGUUCGAGUCCCGUACGGAACG [U35A A43G] was 0.624.

Take GUUCCGUUGGCGUAAUGGUAACGCGUCUCCCUCUUAAGGAGAAGACUGCGUGUACGAGUUCCGUCCGGAACG [C34U G51U U54A C60U A65C]: the yeast fitness is at most 0.5. Consider GUUCCGUUGGCGUAAUGGUAACGCGUCUCCCUCCAAAGGAGAAGACUGCGGGUUCGAAUCCCGUACCGAACG [U35A G58A G67C], for which the yeast fitness is at most 0.5. As to GUUCCGUUGGCGUAAUGGUAACGCGUCUCCCUCCCGAGGAGAAGACUGCGGGUUCGAGUCCCGUACGGAACG [U35C A36G], the yeast fitness was 0.931. Take GUUCCGUUGGCGUAAUGGUAACGCGUCUCCCUCCAAAAGAGAAGACUGCGGGUUCGAGUCGCGUACGGAACG [U35A G38A C61G]: the yeast fitness was at most 0.5. As to GUUCCGUUGGCGUAAUGGUAACGCGUCUCCCUCCCUAAGAGAAGAAUGCGGGUCCGAGUCCCGUACGGAACG [U35C A36U G38A C46A U54C], the yeast fitness is at most 0.5. For GUUCCGUUGGCGUAAUGGUAACGCGUCUCCCUCCAAAGGAGAAGACUGCGGGUUCGAGUCGCGUACGGAACG [U35A C61G], the yeast fitness was at most 0.5. Consider GUUCCGUUGGCGUAAUGGUAACGCGUCUCCCUCUUAAGGAGAAGACUGCAGGUUCGAGCCCAGAACGGAACG [C34U G50A U59C C62A U64A], for which the yeast fitness was at most 0.5. Turning to GUUCCGUUGGCGUAAUGGUAACGCGUCUCCCUCCCAAGGAGCAGACUGCGGGUUCGAGUCCCGAACGGAACG [U35C A42C U64A], the yeast fitness is at most 0.5. For the variant GUUCCGUUGGCGUAAUGGUAACGCGUCUCCCUCCAAAGGUGAAGAGUGCGGGAUCGAGUCCCGUACGGAACG [U35A A40U C46G U53A], the yeast fitness was at most 0.5.

Consider GUUCCGUUGGCGUAAUGGUAACGCGUCUCCCUCCAAAGGAGAAGCCUGCGGGUUCGAGUCCCGUACGUAACG [U35A A45C G68U], for which the yeast fitness is at most 0.5. Consider GUUCCGUUGGCGUAAUGGUAACGCGUCUCCCUCCAAUGGAGAAGACUGCGGAUUCGAGCCCCGUAAAGAACG [U35A A37U G52A U59C C66A G67A], for which the yeast fitness is at most 0.5. With GUUCCGUUGGCGUAAUGGUAACGCGUCUCCCUCCAAGGGAGAUGCCUGCGGGUUCGAGUCUCGUACGGAACG [U35A A37G A43U A45C C61U], the yeast fitness is at most 0.5.

Turning to GUUCCGUUGGCGUAAUGGUAACGCGUCUCCCUCUUAAGGAGAAGACUGCGGGUUCAAGUCCCGUACGGAACG [C34U G56A], the yeast fitness is 0.798. As to GUUCCGUUGGCGUAAUGGUAACGCGUCUCCCUCCAAAGGAGCAGAUUGCGGGUUCGAGUCCCGUAUCGAACG [U35A A42C C46U C66U G67C], the yeast fitness is at most 0.5.

As to GUUCCGUUGGCGUAAUGGUAACGCGUCUCCCUCCCAUGGAGAAGAGUGCGGGUCCGAGUCACGUACGGAACG [U35C A37U C46G U54C C61A], the yeast fitness is at most 0.5. The value for GUUCCGUUGGCGUAAUGGUAACGCGUCUCCCUCUUAAGGAGAAGACUGCGCGUUCGACUCCCGUACGGAACG [C34U G51C G58C] was at most 0.5; that for GUUCCGUUGGCGUAAUGGUAACGCGUCUCCCUCCAAAGGAGAAGAAUGGGGAUUCGAGUUCCGUACGGAACG [U35A C46A C49G G52A C60U] was 0.661.

As to GUUCCGUUGGCGUAAUGGUAACGCGUCUCCCUCUUAAGGAGAAGACUGCGGGUACGAGUCCCGUACGGAACG [C34U U54A], the yeast fitness is at most 0.5.
